We go through 16 molecules from ChEMBL document CHEMBL1149551, “Novel selective PPARdelta agonists: optimization of activity by modification of alkynylallylic moiety” (Bioorg Med Chem Lett, 2007).

Structures are written as SMILES.

Test [1] addresses T1, Peroxisome proliferator-activated receptor alpha (Homo sapiens) (UniProt Q07869).
T1 sequence (whole entry): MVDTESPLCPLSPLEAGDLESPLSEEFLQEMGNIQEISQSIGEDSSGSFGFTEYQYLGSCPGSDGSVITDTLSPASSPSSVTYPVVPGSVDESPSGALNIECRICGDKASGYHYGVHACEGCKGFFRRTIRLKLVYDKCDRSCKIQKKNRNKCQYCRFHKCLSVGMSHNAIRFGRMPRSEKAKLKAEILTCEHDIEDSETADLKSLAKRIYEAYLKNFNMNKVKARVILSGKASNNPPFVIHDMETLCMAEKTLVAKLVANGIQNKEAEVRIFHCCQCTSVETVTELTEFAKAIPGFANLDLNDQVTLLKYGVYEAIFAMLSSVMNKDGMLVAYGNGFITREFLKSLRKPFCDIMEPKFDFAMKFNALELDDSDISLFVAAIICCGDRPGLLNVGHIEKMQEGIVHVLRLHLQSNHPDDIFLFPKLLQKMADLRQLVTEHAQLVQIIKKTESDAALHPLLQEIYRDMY
The experiment in a line: Agonist activity at human PPARalpha by transactivation assay relative to NNC 61-4655. Type of test: functional. A digest of the protocol:
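Transactivation run in at least three separate experiments, each at five or more concentrations from 0.001 to 30 µM. EC50 is the concentration giving half of the compound's own maximal activity, reported as the mean. Efficacy is given relative to the maximal activity of the reference PPARα agonist.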

In test [2] the target is T2, Peroxisome proliferator-activated receptor alpha (Homo sapiens, UniProt Q07869).
T2 sequence (Q07869 whole entry): T1 sequence (whole entry)
The experiment in a line: Agonist activity at human PPARalpha by transactivation assay. It is filed as functional.

Test [3] deals with T3, Peroxisome proliferator-activated receptor gamma (Homo sapiens, UniProt P37231).
T3 sequence (P37231 whole entry): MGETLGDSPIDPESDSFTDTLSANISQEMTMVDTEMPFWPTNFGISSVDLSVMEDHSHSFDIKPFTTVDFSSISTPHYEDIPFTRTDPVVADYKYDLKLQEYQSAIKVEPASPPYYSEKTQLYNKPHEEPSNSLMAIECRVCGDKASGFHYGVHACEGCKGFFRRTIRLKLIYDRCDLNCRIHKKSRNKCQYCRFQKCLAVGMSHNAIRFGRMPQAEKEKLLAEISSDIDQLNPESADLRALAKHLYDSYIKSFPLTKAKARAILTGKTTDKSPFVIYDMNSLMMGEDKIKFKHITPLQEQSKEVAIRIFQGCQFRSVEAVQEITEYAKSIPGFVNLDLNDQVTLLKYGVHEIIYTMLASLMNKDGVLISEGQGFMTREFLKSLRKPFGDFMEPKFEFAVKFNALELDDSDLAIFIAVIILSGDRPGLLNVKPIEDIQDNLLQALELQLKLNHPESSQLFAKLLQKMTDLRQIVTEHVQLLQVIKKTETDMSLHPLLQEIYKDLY
Type of test: functional.

The target of test [4] is T4, Peroxisome proliferator-activated receptor delta (Homo sapiens, UniProt Q03181).
T4 sequence (Q03181 whole entry): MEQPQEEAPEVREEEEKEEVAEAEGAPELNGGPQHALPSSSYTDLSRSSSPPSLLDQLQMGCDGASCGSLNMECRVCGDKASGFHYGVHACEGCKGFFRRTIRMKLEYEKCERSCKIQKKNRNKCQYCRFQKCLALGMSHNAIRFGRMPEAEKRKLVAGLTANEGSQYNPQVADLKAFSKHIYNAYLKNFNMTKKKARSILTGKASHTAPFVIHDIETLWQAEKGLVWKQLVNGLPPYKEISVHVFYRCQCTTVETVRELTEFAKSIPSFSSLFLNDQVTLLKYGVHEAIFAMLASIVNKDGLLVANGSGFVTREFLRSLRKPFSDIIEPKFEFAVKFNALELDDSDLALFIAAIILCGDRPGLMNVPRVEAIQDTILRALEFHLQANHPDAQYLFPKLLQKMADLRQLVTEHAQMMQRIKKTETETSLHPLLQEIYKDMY

Turning to `CN(CCOc1ccc(CC2SC(=O)NC2=O)cc1)c1ccccn1` (stereo unspecified), the %max in test [1] is above 24%.

Turning to `Cc1cc2cc(C(C#Cc3ccc(F)cc3)/C=C\COc3ccc(OCC(=O)O)c(C)c3)ccc2o1` (stereo unspecified), the EC50 in test [2] and in test [3] was above 10 µM throughout. The same molecule had a %max in test [1] above 41%.

As to `CCO[C@@H](Cc1ccc(OC/C=C/C#Cc2ccccc2)cc1)C(=O)O`, the results for the EC50 in test [2], in test [3] and in test [4] were 0.01 µM, 2.6 µM and 6.4 µM, respectively.

For `Cc1cc2cc(C(C#Cc3ccc(C)s3)/C=C\COc3ccc(OCC(=O)O)c(C)c3)ccc2o1` (stereo unspecified), the EC50 in test [2] was 5.8 µM; in test [3], above 10 µM; in test [4], 0.15 µM. The %max in test [1] was below 10%.

Take `Cc1ccc(-c2ccc(/C(C#Cc3ccccc3)=C/COc3ccc(OCC(=O)O)c(C)c3)cc2)s1`: the EC50 in test [2] and in test [3] was above 10 µM throughout. In test [1], this molecule yielded a %max above 60%.

In the case of `Cc1cc(SC/C=C/C#Cc2ccccc2)ccc1OCC(=O)O`, the figures for the EC50 in test [2] and in test [4] were 14 µM and 12.1 µM, respectively.

`Cc1cc(OC/C=C\C(C#Cc2ccc(C(F)(F)F)cc2)c2ccc(Br)cc2)ccc1OCC(=O)O` (stereo unspecified): the EC50 in test [2] is above 10 µM; in test [4], 0.13 µM. This molecule had a %max in test [1] above 19%.

On to `Cc1cc(SC/C=C\C(C#Cc2ccccc2)c2ccc(Br)cc2)ccc1OCC(=O)O` (stereo unspecified), for which the values for the EC50 in test [2], in test [3] and in test [4] were above 10 µM, above 10 µM and 0.16 µM, respectively. In test [1], this molecule showed a %max above 24%.

In test [1], `Cc1cc(OC/C=C(\C#Cc2ccccc2)c2ccccc2)ccc1OCC(=O)O` returned a %max below 10%.

In test [1], `Cc1cc(SCc2sc(-c3ccc(C(F)(F)F)cc3)nc2C)ccc1OCC(=O)O` gave a %max of 68%.

Consider `CCO[C@@H](Cc1ccc(OC/C=C(\C#Cc2ccccc2)c2ccccc2)cc1)C(=O)O`, for which the EC50 in test [2] and in test [3] was above 10 µM each time.

For the molecule `Cc1ccc(C#CC(/C=C\COc2ccc(OCC(=O)O)c(C)c2)c2ccc(Br)cc2)s1` (stereo unspecified), the results for the EC50 in test [2] and in test [4] were above 10 µM and 0.22 µM, respectively. In test [1], this molecule returned a %max above 15%.

On to `Cc1cc(OC/C=C\C(C#Cc2ccccn2)c2ccc(Br)cc2)ccc1OCC(=O)O` (stereo unspecified), for which the EC50 was above 10 µM in test [2] and 0.24 µM in test [4]. Moreover, the %max in test [1] is above 22%.

On to `Cc1cc(OC/C=C\C(C#Cc2ccccc2)c2cnc3ccccc3c2)ccc1OCC(=O)O` (stereo unspecified), for which the EC50 was 4.1 µM in test [2] and 6.6 µM in test [3]. In test [1], this molecule showed a %max of 33%.

Regarding `Cc1cc(OC/C=C(\C#Cc2ccccc2)c2ccc(Br)cc2)ccc1OCC(=O)O`, in test [1], the %max was below 10%.

Regarding `COc1ccc(C#CC(/C=C\CSc2ccc(OCC(=O)O)c(C)c2)c2ccc(-c3ccccc3)cc2)cc1` (stereo unspecified), the EC50 in test [2] is above 10 µM; in test [3], above 10 µM; in test [4], 0.011 µM. The %max in test [1] is above 58%.

One may read the EC50 as the midpoint of the concentration-response curve. Read a low EC50 as greater potency.
